Assay results from ChEMBL document CHEMBL2176879, “Identification of HIV-1 inhibitors targeting the nucleocapsid protein” (J Med Chem, 2012).
pEC50, pKi: −log10 of the molar value. The source made the active and inactive calls.

Assays:
[1] = system: Human immunodeficiency virus 1; test: Binding affinity to HIV1 NL4-3 N-terminal GST-tagged nucleocapsid protein expressed in Escherichia coli BL21DE3 by resonant waveguide grating-based SRU BIND assay
How it was run: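 GST-p2-NC (NL4-3, E. coli BL21DE3(pLysS), GSH-purified) immobilized at 5 μM on aldehyde-activated optical biosensor; compounds added at 25 μM in PBS, 1 % DMSO; peak wavelength shift followed over time at room temperature; stoichiometry from expected PWV using ligand/receptor MW ratio and target activity.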

[2] = Inhibition of HIV1 NL4-3 N-terminal GST-tagged nucleocapsid protein interaction to FAM-labeled SL-2 DNA expressed in Escherichia coli BL21DE3 by fluorescence polarisation assay; design: species or system Human immunodeficiency virus 1
[3] = system: Human immunodeficiency virus 1; test: Binding affinity to HIV1 Gag protein assessed as change in melting temperature using SYPRO orange by differential scanning fluorimetry analysis
How it was run: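 5 μM GST-Gag incubated with 5X SYPRO Orange and 5 μM compound in 5 mM HEPES pH 7.5, 150 mM NaCl; heated 35–94 °C at 1 °C/min. Tm from Boltzmann sigmoid fit; ΔTm of 2 °C taken as hit threshold.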

[4] = system: Human immunodeficiency virus 1; test: Displacement of FAM-labeled SL-2 from HIV1 NL4-3 N-terminal GST-tagged nucleocapsid protein-FAM-labeled SL-2 complex expressed in Escherichia coli BL21DE3 by EMSA analysis
How it was run: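 Pre-formed complex of GST-p2-NC with fluorescein-labeled SL-2 DNA (15 μM protein, 0.5 μM DNA in PBS, 10 nM ZnCl2) incubated with compound, resolved by native PAGE; free/bound probe quantified by fluorescence gel scanning.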

[5] = system: SUP-T1; test: Cytotoxicity against human SupT1 cells at 0.1 uM after 7 days by Trypan Blue dye exclusion analysis; type: cell-based; details: sup-t1, 168 h
How it was run: (§1)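 SupT1 T cells in RPMI1640 with 10 % FBS, 2 mM L-glutamine, 0.1 mM NEAA, 1 mM sodium pyruvate, penicillin/streptomycin, at 37 °C and 5 % CO2. Compounds were dissolved in DMSO and incubated with the cells for several days. Viability was read as dead vs. viable cells by Trypan Blue dye exclusion, counted under a microscope.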

[6] = system: SUP-T1; test: Cytotoxicity against human SupT1 cells at 10 uM after 7 days by Trypan Blue dye exclusion analysis; type: cell-based; details: sup-t1, 168 h
[7] = system: SUP-T1; test: Cytotoxicity against human SupT1 cells at 1 uM by Trypan Blue dye exclusion analysis; type: cell-based; details: sup-t1, 1 µM; how it was run: as §1
[8] = system: Human immunodeficiency virus 1; test: Antiviral activity against HIV1 LAI infected in human CD4+ T cells assessed as reduction of p24 positive T cells at 200 nM treated 3 days before infection measured after 9 days by flow cytometry analysis; type: functional; details: Human immunodeficiency virus 1, LAI, T-cell
[9] = system: SUP-T1; test: Cytotoxicity against human SupT1 cells at 0.1 to 1 uM after 7 days by Trypan Blue dye exclusion analysis; type: cell-based; details: sup-t1, 168 h
[10] = system: Human immunodeficiency virus 1; test: Antiviral activity against HIV1 NL4-3 infected in human HeLa cells assessed as drecrease of p24 antigen level after 2 days by CFAR; type: functional, organism-based; details: Human immunodeficiency virus 1, NL4-3, HeLa, 48 h
How it was run: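 2×10^5 HeLa cells in Opti-MEM given increasing compound concentrations (1 % DMSO controls); after 2 days transiently transfected with 1 μg pNL4-3 plasmid by lipofection. Virus production quantified as p24, expressed relative to DMSO controls; three independent transfections, mean ± s.d.; EC50 derived.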

[11] = system: SUP-T1; test: Cytotoxicity against human SupT1 cells at 30 uM after 6 days by Trypan Blue dye exclusion analysis; type: cell-based; details: sup-t1, 144 h; how it was run: as §1

Row | Compound | Activity [1] | pKi [2] | ΔTm [3] | Activity [4] | Activity [5] | Activity [6] | Activity [7] | inhibition at 0.2 µM [8] | Activity [9] | pEC50 [10] | Activity [11]
1 | O=C1NC(=S)S/C1=C\c1cc([N+](=O)[O-])ccc1Sc1ccc(C(F)(F)F)cn1 | Active | 7.14 | 2.4 °C | Active | 0% | > 90% | > 70% | 0% | – | – | –
2 | C/C(=C\c1ccc2c(c1)OCO2)[N+](=O)[O-] | Active | 7.66 | 3.4 °C | Active | 0% | > 90% | > 70% | 18% | – | – | –
3 | O=C1ON=C(c2ccccc2)/C1=C/c1ccc2c(c1)OCO2 | Active | 7.70 | 6.3 °C | Active | 0% | > 90% | > 70% | 33% | – | – | –
4 | CCOc1ccc(/C=C(\C)[N+](=O)[O-])cc1OC | Active | 7.85 | 2.2 °C | Active | 0% | > 90% | – | 50% | < 3% | 6.49 | –
5 | COc1cccc(/C=C2\SC(=S)C(N)C2=O)c1OC (configuration not stated) | Active | 7.74 | 4.8 °C | Active | 0% | – | – | 43% | < 3% | 5.46 | > 70%
